Experiments:
B16 [1] = test: The compound was tested for inhibition of B16-BL6 melanoma cells growing in culture with 0.25 mM DFMO.; type: functional, cell-based; conditions: Mus musculus
B16 [2] = test: The compound was tested for inhibition of B16-BL6 melanoma cells growing in culture.; type: functional, cell-based; conditions: Mus musculus
B16 [3] = test: The compound was tested in vitro for inhibition of cell growth on the B16-BL6 melanoma cells at 0.0(mM)conc.; type: functional, Mus musculus
B16 [4] = test: The compound was tested in vitro for inhibition of cell growth on the B16-BL6 melanoma cells at 0.1(mM)conc.; type: functional, Mus musculus
B16 [5] = test: The compound was tested in vitro for inhibition of cell growth on the B16-BL6 melanoma cells at 0.25(mM)conc.; type: functional, Mus musculus
B16 [6] = test: The compound was tested in vitro for inhibition of cell growth on the B16-BL6 melanoma cells at 0.5(mM)conc.; type: functional, Mus musculus
B16 [7] = test: The compound was tested in vitro for inhibition of cell growth on the B16-BL6 melanoma cells at 0.75(mM)conc.; type: functional, Mus musculus
B16 [8] = test: The compound was tested in vitro for inhibition of cell growth on the B16-BL6 melanoma cells at 1.0(mM)conc.; type: functional, Mus musculus
B16 [9] = test: The compound was tested on [3H]spermidine uptake into BL6 cells at 0.5(mM)conc; type: functional, Mus musculus
How it was run: (§1)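 B16-BL6 melanoma cells were grown in DMEM with 10% heat-inactivated FBS, pyruvate, nonessential amino acids, glutamine, vitamins and 5 μg/mL insulin at […] in 5% CO2. They were pretreated with DFMO at 0–1.0 mM, then [3H]spermidine uptake was read as cpm per million cells. Values are mean ± SEM, compared by Duncan's and LSD tests.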

B16 [10] = test: The compound was tested on [3H]-spermidine uptake into BL6 cells at 0.75(mM)conc; type: functional, Mus musculus; how it was run: as §1
B16 [11] = test: The compound was tested on [3H]spermidine uptake into BL6 cells at 1.0(mM)conc; type: functional, Mus musculus; how it was run: as §1
B16 [12] = test: The compound was tested on spermidine content of the cells at 0.1(mM)conc; type: functional, Mus musculus
How it was run: (§2)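 B16-BL6 cells were cultured in supplemented DMEM and pretreated with DFMO at 0–1.0 mM. Cells were PBS-washed and pelleted, then extracted in 0.3 M perchloric acid with 1,6-hexanediamine internal standard (10 nmol per million cells). Extracts were benzoylated before the column and run by reversed-phase HPLC on a C8 cartridge at ambient temperature, 1.5 mL/min. Quantitation used a 0.05–10 nmol/mL standard curve.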

B16 [13] = test: The compound was tested on spermidine content of the cells at 0.25(mM)conc; type: functional, Mus musculus; how it was run: as §2
B16 [14] = test: The compound was tested on spermidine content of the cells at 0.5 mM) conc; type: functional, Mus musculus; how it was run: as §2
B16 [15] = test: The compound was tested on spermidine content of the cells at 0.75(mM)conc; type: functional, Mus musculus; how it was run: as §2
B16 [16] = test: The compound was tested on spermidine content of the cells at 1.0(mM)conc; type: functional, Mus musculus; how it was run: as §2
B16 [17] = test: The compound was tested on [3H]spermidine uptake into BL6 cells at 0.0(mM)conc; type: functional, Mus musculus; how it was run: as §1
B16 [18] = test: The compound was tested on [3H]-spermidine uptake into BL6 cells at 0.1(mM)conc; type: functional, Mus musculus; how it was run: as §1
B16 [19] = test: The compound was tested on spermidine content of the cells at 0.0(mM)conc; type: functional, Mus musculus; how it was run: as §2
B16 [20] = test: The compound was tested on [3H]spermidine uptake into BL6 cells at 0.25(mM)conc; type: functional, Mus musculus; how it was run: as §1

`O=C(O)CCCc1ccc(N(CCCl)CCCl)cc1` [CHLORAMBUCIL] gave an IC50 (B16 [1]) of 280 µM and an IC50 (B16 [2]) of 220 µM.
For `CC(=O)NCCc1ccc(O)c(O)c1`, the IC50 (B16 [1]) was 2060 µM and the IC50 (B16 [2]) was 1220 µM.
Compound `NCCCNC(CCCN)C(=O)NCCc1ccc(N(CCCl)CCCl)cc1` (stereo unspecified) has an IC50 (B16 [1]) of 512 µM and an IC50 (B16 [2]) of 333 µM.
Compound `NCCCNC(CCCN)C(=O)NCCc1ccc(O)c(O)c1` (stereo unspecified) has an IC50 (B16 [1]) of 1310 µM and an IC50 (B16 [2]) of 1230 µM.
With `NCCCC(N)(C(=O)O)C(F)F` (stereo unspecified) [EFLORNITHINE] the Cell growth (B16 [3]) was 2430000 number of cells ml-1, the Cell growth (B16 [4]) was 2180000 number of cells ml-1 and the Cell growth (B16 [5]) was 1940000 number of cells ml-1. The Cell growth (B16 [6]) was 1090000 number of cells ml-1, the Cell growth (B16 [7]) was 1330000 number of cells ml-1 and the Cell growth (B16 [8]) was 1480000 number of cells ml-1. The cpm/million cells (B16 [9]) was 214540, the cpm/million cells (B16 [10]) was 226404 and the cpm/million cells (B16 [11]) was 250160. For the same compound, the Spermidine concentration (B16 [12]) was 0.6 nM (10e6*cells)-1, the Spermidine concentration (B16 [13]) was 0.34 nM (10e6*cells)-1 and the Spermidine concentration (B16 [14]) was 0.55 nM (10e6*cells)-1. The Spermidine concentration (B16 [15]) was 0.52 nM (10e6*cells)-1, the Spermidine concentration (B16 [16]) was 0.35 nM (10e6*cells)-1 and the cpm/million cells (B16 [17]) was 146600. For the same compound, the cpm/million cells (B16 [18]) was 221610, the Spermidine concentration (B16 [19]) was 2.07 nM (10e6*cells)-1 and the cpm/million cells (B16 [20]) was 219910.

Source: ChEMBL document CHEMBL1125356, “Synthesis and evaluation of novel spermidine derivatives as targeted cancer chemotherapeutic agents” (J Med Chem, 1992)
